One assay concerns the target Ac28-SMT (Acanthamoeba castellanii, UniProt L8GNG7). To be noted: sterol 5 μM to 150 μM, 150 μM SAM, 80 μg SMT; cited from earlier work.
In another assay the target is Ac24-SMT (Acanthamoeba castellanii, UniProt L8GKC5). To be noted: sterol 5 μM to 150 μM, 150 μM SAM, 80 μg SMT; cited from earlier work.
The target of assay [1] is T1, AcCYP51 (Acanthamoeba castellanii, UniProt L8GJB3). Description: AcCYP51 sterol ligand binding, spectral titration. The settings on record: for AcCYP51 Kd: progressive titration of 4 M AcCYP51 with sterol in 40% (W/V) HPCP.
For assay [2], the target named is T1, AcCYP51. Description: CYP51 reconstitution assay, AfCPR1 redox partner, products by GC-MS. The settings on record: for Yield of 14-desmethyl product from substrate by AcCYP51 (GCMS): AfCPR1 redox partner; for AcCYP51 AfCPR kcat: CYP51 reconstitution assay, 50 μM sterol, AfCPR redox partner. Format: biochemical.
The test system of assay [3] is Saccharomyces cerevisiae strain GL7. Description: GL7 sterol auxotroph growth on sterol supplements. Format: cell-based. The settings on record: sterol supplement, 72 h. In outline:
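S. cerevisiae GL7 (lanosterol synthase-defective, ergosterol auxotroph) grown in yeast-peptone-dextrose medium with Tween 80 (15 ml/l) and a sterol supplement at 5 mg/l, or no sterol, for 72 h. Cell density was followed to stationary phase. Sterols were recovered from cells and analysed.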

Assay [4] deals with Acanthamoeba castellanii trophozoites. Description: Trophozoite growth with cholesterol supplement. In kind it is cell-based. To be noted: 10μM in DMSO or as FBS. In outline: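 Axenic static cultures of strain ATCC 30010 were grown in 5 ml ATCC medium 712 in T-flasks at 25 °C with occasional hand shaking, seeded with about 1×10^4 trophozoites. The medium was supplemented with FBS, per ATCC medium, or with 10 µM cholesterol in DMSO. Cells were counted along the growth curve, with viability by trypan blue exclusion.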

The test system of the next assay is Acanthamoeba castellanii. In kind it is cell-based.
Assay [5] has as its system Acanthamoeba castellanii resting cysts. The experiment in a line: Cysticidal / excystment assay. In kind it is cell-based. The settings on record: cysts from the SDS-treated process.
For assay [6], the system named is Acanthamoeba castellanii trophozoites. The experiment in a line: Trophozoite toxicity assay. Format: cell-based. The settings on record: for IC50: Acanthamoeba castellanii, 48 h, read-out: IC50 against trophozoite growth.
For assay [7] the test system is unchanged. The experiment in a line: Time-dependent killing and regrowth in fresh medium. Format: cell-based. To be noted: inhibitor at approximate MAC, then fresh medium for a week.

Structures are written as SMILES. Several values for one entry are separate records, joined by “and”; a condition that tells them apart may be missing. Identical values can stand only once. Bounds are passed on as bounds.

A word on the Kd: it is the constant that tells how readily two partners part at equilibrium. Low readings indicate a tighter complex, high ones a looser complex. Consider `C=C(CC[C@@H](C)[C@H]1CC[C@@]2(C)C3=C(CC[C@]12C)[C@@]1(C)CC[C@H](O)[C@@H](C)[C@@H]1CC3)C(C)C` [compound 10], for which, at Ac28-SMT, the 28-SMT kcat was 0 s⁻¹. Besides, at Ac24-SMT, the 24-SMT kcat is 0 s⁻¹. This compound also returned a Kd on AcCYP51 [1] of 41 ± 3 µM. In addition, on AcCYP51 [2] (listed as obtusifoliol), the “Yield of 14-desmethyl product from substrate by AcCYP51 (GCMS)” value (from here on “Yield of 14-desmethyl product”) was < 95% and 95%; the “AcCYP51 AfCPR kcat” value was determined as 0.127 s⁻¹. Moreover, the “AcCYP51 AfCPR kcat” value on AcCYP51 [2] stood at 0.127 ± 0.00083 s⁻¹.
With `CC(C)=CCCC(C)C1CCC2(C)C3=CCC4C(C)(C)C(O)CCC4(C)C3CCC12C` (stereo not drawn) [compound 36, Lanosta-7,24(25)-dienol], the “AcCYP51 AfCPR kcat” value on AcCYP51 [2] is 0 s⁻¹.
`CC(C)=CCC[C@@H](C)[C@H]1CC[C@@]2(C)C3=C(CC[C@]12C)[C@@]1(C)CC[C@H](O)C[C@@H]1CC3` [compound 35, 14α-Methylcholest-8,24(25)-dienol]: the 28-SMT kcat at Ac28-SMT was 0.0065 ± 0.00033 s⁻¹. Also, the 24-SMT kcat on Ac24-SMT is 0.025 ± 0.00083 s⁻¹. Moreover, on AcCYP51 [2], the “AcCYP51 AfCPR kcat” value turned out to be 0.0267 ± 0.0013 s⁻¹.
As for `CC[C@@H](C=C[C@@H](C)[C@H]1CC[C@H]2C3=CC=C4C[C@@H](O)CC[C@]4(C)[C@H]3CC[C@]12C)C(C)C` [compound 11, Poriferasta-5,7,22-trienol], the “GL7 cell density at stationary phase / growth arrest” value in assay [3] was 1 × 10^8 cells/ml.
For `CC(C)CCC[C@@H](C)[C@H]1CC[C@@]2(C)C3=C(CC[C@]12C)[C@@]1(C)CC[C@H](O)C(C)(C)[C@@H]1CC3` [compound 34, Lanost-8-enol], the “AcCYP51 AfCPR kcat” value at AcCYP51 [2] turned out to be 0.0333 ± 3.3e-05 s⁻¹.
As to `CC(C)=CCC[C@@H](C)[C@H]1CC[C@@]2(C)C3=C(CC[C@]12C)[C@@]1(C)CC[C@H](O)[C@@H](C)[C@@H]1CC3` [compound 37, 4α, 14α-Dimethylcholesta-8,24(25)-dienol], the 28-SMT kcat at Ac28-SMT was 0.0123 ± 0.00033 s⁻¹. Besides, the 24-SMT kcat at Ac24-SMT was 0.025 ± 0.00067 s⁻¹. Moreover, the “AcCYP51 AfCPR kcat” value on AcCYP51 [2] is 0 s⁻¹.
Consider `CC(C)=CCC[C@@H](C)[C@H]1CC[C@@]2(C)[C@@H]3CC[C@H]4C(C)(C)[C@@H](O)CC[C@@]45C[C@@]35CC[C@]12C` [compound 21, Cycloart-24(25)-enol], for which, at Ac28-SMT, the 28-SMT kcat is 0.0075 ± 0.0005 s⁻¹. Moreover, at Ac24-SMT, the 24-SMT kcat is 0.025 ± 0.0012 s⁻¹. This compound also came in with a Kd at AcCYP51 [1] of 18 ± 5 µM. Also, on AcCYP51 [2], the “Yield of 14-desmethyl product” value is listed as “no metabolism occurred” and the “AcCYP51 AfCPR kcat” value was 0 s⁻¹.
In the case of `C=C(CC[C@@H](C)[C@H]1CC[C@@]2(C)[C@@H]3CC[C@H]4[C@H](C)[C@@H](O)CC[C@@]45C[C@@]35CC[C@]12C)C(C)C` [compound 24, 4α-Methylcycloart-24(28)-enol], the “AcCYP51 Kd” value on AcCYP51 [1] is “No fit”. At AcCYP51 [2], the “Yield of 14-desmethyl product” value is recorded as ~ 1% and the “AcCYP51 AfCPR kcat” value came out at 0.00067 ± 0.00017 s⁻¹.
For `CC(C)CCC[C@@H](C)[C@H]1CC[C@H]2[C@@H]3CC=C4C[C@@H](O)CC[C@]4(C)[C@H]3CC[C@]12C` [cholesterol], the “Effect of supplement on trophozoite growth” value in assay [4] was “only a minor stimulation effect”.
Turning to `CC(C)[C@@H](C)/C=C/[C@@H](C)[C@H]1CC[C@H]2C3=CC=C4C[C@@H](O)CC[C@]4(C)[C@H]3CC[C@]12C` [compound 2, Ergosta-5,7,22-trienol], the “GL7 cell density at stationary phase / growth arrest” value in assay [3] is on record as ~1 × 10^8 cells/ml.
`C=C(CCC(C)C1CCC2(C)C3=C(CCC12C)C1(C)CCC(O)C(C)(C)C1CC3)C(C)C` (stereo not drawn) [compound 32, Lanosta-8,24(28)-dienol]: the Kd at AcCYP51 [1] amounted to 51 ± 10 µM. The “AcCYP51 AfCPR kcat” value at AcCYP51 [2] stood at 0.0533 ± 0.00067 s⁻¹.
Regarding `C=C(CC[C@@H](C)[C@H]1CC[C@H]2C3=CC[C@H]4[C@H](C)[C@@H](O)CC[C@]4(C)[C@H]3CC[C@]12C)C(C)C` [compound 14, 4α-Methylergosta-7, 24(28)-dienol], the 28-SMT kcat at Ac28-SMT was 0.0133 ± 0.00067 s⁻¹. Moreover, the 24-SMT kcat on Ac24-SMT was 0 s⁻¹. Also, the “AcCYP51 AfCPR kcat” value on AcCYP51 [2] was found to be 0 s⁻¹.
Take `O=c1[nH]c(=O)n([C@H]2C[C@H](O)[C@@H](CO)O2)cc1F` [FUdR, 5-fluor-2-deoxyuridine]: in the assay with Acanthamoeba castellanii (cultures with inhibitor at stationary phase of control), the “Encysted cells alive by trypan blue staining” value is above 95%. In addition, in assay [5], the “Excystment of resting cysts into trophozoites under treatment” value was “easily excysted into trophozoites by 3 days”.
`CC(C)[C@@H](C)/C=C/[C@@H](C)[C@H]1CC[C@H]2[C@@H]3CC=C4C[C@@H](O)CC[C@]4(C)[C@H]3CC[C@]12C` [compound 1, Ergosta-5,22-dienol]: the “GL7 cell density at stationary phase / growth arrest” value in assay [3] is 1 × 10^8 cells/ml.
Turning to `C=C(CC[C@@H](C)[C@H]1CC[C@@]2(C)[C@@H]3CC[C@H]4C(C)(C)[C@@H](O)CC[C@@]45C[C@@]35CC[C@]12C)C(C)C` [compound 27, Cycloart-24(28)-enol], the 28-SMT kcat at Ac28-SMT is 0.00383 ± 0.00083 s⁻¹. In addition, on Ac24-SMT, the 24-SMT kcat was 0 s⁻¹. On AcCYP51 [1], the “AcCYP51 Kd” value was “No fit”. For the same compound, the “AcCYP51 AfCPR kcat” value at AcCYP51 [2] was 0 s⁻¹.
The IC50 is the concentration needed to halve the response being measured. Take `C[C@H](CCCN(C)C)[C@H]1CC[C@@]2(C)[C@@H]3CC[C@H]4C(C)(C)[C@@H](O)CC[C@@]45C[C@@]35CC[C@]12C` [25-azacycloartanol]: the 50% inhibitory concentration (IC50) in [6] is 0.025 µM. Also, in [6] (lowest concentration with no visible live trophozoites, 48 hr), the “MAC (minimum amoebicidal concentration)” value lay in the range of 1 to 3 µM. In [7], the “Growth after 48 h treated pellets were transferred to fresh medium” value was “no growth”.
Turning to `C[C@@H](c1ncncc1F)[C@](O)(Cn1cncn1)c1ccc(F)cc1F` [voriconazole, reference compound], the “Number of cells at 48 h” value with Acanthamoeba castellanii (reduced by a factor of 10, most dead by trypan blue staining) is 2–3 × 10^4 cells/ml. Further, in [6], the IC50 stood at 0.14 µM. The “Growth after 48 h treated pellets were transferred to fresh medium” value in [7] is listed as “a few thousand trophozoites were evident”.
For `CC[C@@H](C=C[C@@H](C)[C@H]1CC[C@H]2[C@@H]3CC=C4C[C@@H](O)CC[C@]4(C)[C@H]3CC[C@]12C)C(C)C` [compound 6, Poriferasta-5,22 -dienol], the “GL7 cell density at stationary phase / growth arrest” value in assay [3] is 1 × 10^8 cells/ml.
`CC(C)=CCC[C@@H](C)[C@H]1CC[C@@]2(C)C3=C(CC[C@]12C)[C@@]1(C)CC[C@H](O)C(C)(C)[C@@H]1CC3` [compound 33, Lanosta-8,24(25)-dienol]: the 28-SMT kcat on Ac28-SMT was 0.00383 ± 0.00017 s⁻¹. Also, on Ac24-SMT, the 24-SMT kcat was 0.025 ± 0.00017 s⁻¹. For the same compound, on AcCYP51 [1], the Kd is 46 ± 3 µM. Besides, on AcCYP51 [2], the “AcCYP51 AfCPR kcat” value was 0.0283 ± 0.00017 s⁻¹.

These data come from article PMC6180906 (Biochimica et biophysica acta. Molecular and cell biology …, 2018).
